These results are taken from ChEMBL document CHEMBL4706568, “Some thermodynamic effects of varying nonpolar surfaces in protein-ligand interactions” (Eur J Med Chem, 2020).

Square brackets hold non-standard residues; d marks the D form. Peptide text beside a SMILES is read from it. pY = N[C@@H](Cc1ccc(OP(=O)(O)O)cc1)C(=O)O; Ac6c = NC1(C(=O)O)CCCCC1

Sequence of Growth factor receptor-bound protein 2 (Homo sapiens) (P62993 whole entry, looked up, the tested form may be a part): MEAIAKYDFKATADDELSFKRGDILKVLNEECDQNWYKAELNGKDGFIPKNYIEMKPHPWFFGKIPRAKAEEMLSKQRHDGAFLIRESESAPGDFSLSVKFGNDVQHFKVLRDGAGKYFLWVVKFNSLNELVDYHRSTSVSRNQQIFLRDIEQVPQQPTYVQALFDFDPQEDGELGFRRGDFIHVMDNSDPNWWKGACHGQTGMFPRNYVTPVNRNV

One assay concerns the target Growth factor receptor-bound protein 2 (Homo sapiens) (UniProt P62993). Description: Binding affinity to Grb2-SH2 domain (53 to 163 residues) (unknown origin) expressed in Escherichia coli assessed as change in gibbs free energy by ITC analysis. In outline: (§1)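 Grb2 SH2 residues 53–163 expressed in E. coli SG13009 (IPTG induction), purified by phosphotyrosine affinity, Q-Sepharose and size exclusion to isolate monomer. Protein diluted to 65–85 μM, ligand ~1 mM, both in 50 mM HEPES, 150 mM NaCl, pH 7.50. VP-ITC at 25 °C, ~35 injections of 7–9 μL ligand, buffer heats subtracted, n normalized to 1.00; ≥3 runs averaged.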
With `CC(=O)N[C@@H](Cc1ccc(OP(=O)(O)O)cc1)C(=O)NC1(C(=O)N[C@@H](CC(N)=O)C(=O)NCCCc2ccccc2)CCCCC1`, the deltaG is -42.3 kJ/mol.

On to `CC(=O)N[C@@H](Cc1ccc(OP(=O)(O)O)cc1)C(=O)NC1(C(=O)N[C@@H](CC(N)=O)C(=O)NCCCCC(C)C)CCCCC1`, for which the deltaG is -41 kJ/mol.

As to `CC(=O)N[C@@H](Cc1ccc(OP(=O)(O)O)cc1)C(=O)NC1(C(=O)N[C@@H](CC(N)=O)C(N)=O)CCCCC1` (Ac-[pY]-[Ac6c]-Asn-NH2), the deltaG was -38.9 kJ/mol.

As for `CC(=O)N[C@@H](Cc1ccc(OP(=O)(O)O)cc1)C(=O)NC1(C(=O)N[C@@H](CC(N)=O)C(=O)NCCCc2cccc3ccccc23)CCCCC1`, the deltaG was -44.4 kJ/mol.

Consider `CC(=O)N[C@@H](Cc1ccc(OP(=O)(O)O)cc1)C(=O)NC1(C(=O)N[C@@H](CC(N)=O)C(=O)NCCCC(C)C)CCCCC1`, for which the deltaG is -41 kJ/mol.

As for `CC(=O)N[C@@H](Cc1ccc(OP(=O)(O)O)cc1)C(=O)NC1(C(=O)N[C@@H](CC(N)=O)C(=O)NCCCc2ccc(Cl)cc2)CCCCC1`, the deltaG is -43.9 kJ/mol.

In the case of `CC(=O)N[C@@H](Cc1ccc(OP(=O)(O)O)cc1)C(=O)NC1(C(=O)N[C@@H](CC(N)=O)C(=O)NCCCc2ccc(C)cc2)CCCCC1`, the deltaG is -43.1 kJ/mol.

For the compound `COc1ccc(CCCNC(=O)[C@H](CC(N)=O)NC(=O)C2(NC(=O)[C@H](Cc3ccc(OP(=O)(O)O)cc3)NC(C)=O)CCCCC2)cc1`, the deltaG was -43.9 kJ/mol.

For `CC(=O)N[C@@H](Cc1ccc(OP(=O)(O)O)cc1)C(=O)NC1(C(=O)N[C@@H](CC(N)=O)C(=O)NCCc2cn(C)c3ccccc23)CCCCC1`, the deltaG was -42.3 kJ/mol.

The target is the same in a further assay. Kind of assay: Binding affinity to Grb2-SH2 domain (53 to 163 residues) (unknown origin) expressed in Escherichia coli assessed as change in entropy by ITC analysis. An outline of the steps: as §1
In the case of `CC(=O)N[C@@H](Cc1ccc(OP(=O)(O)O)cc1)C(=O)NC1(C(=O)N[C@@H](CC(N)=O)C(=O)NCCCc2ccccc2)CCCCC1`, the -TdeltaS was -5.44 kJ/mol.

On to `CC(=O)N[C@@H](Cc1ccc(OP(=O)(O)O)cc1)C(=O)NC1(C(=O)N[C@@H](CC(N)=O)C(=O)NCCCCC(C)C)CCCCC1`, for which the -TdeltaS was -8.37 kJ/mol.

In the case of `CC(=O)N[C@@H](Cc1ccc(OP(=O)(O)O)cc1)C(=O)NC1(C(=O)N[C@@H](CC(N)=O)C(N)=O)CCCCC1` (Ac-[pY]-[Ac6c]-Asn-NH2), the -TdeltaS is -3.35 kJ/mol.

Turning to `CC(=O)N[C@@H](Cc1ccc(OP(=O)(O)O)cc1)C(=O)NC1(C(=O)N[C@@H](CC(N)=O)C(=O)NCCCc2cccc3ccccc23)CCCCC1`, the -TdeltaS was -4.18 kJ/mol.

For `CC(=O)N[C@@H](Cc1ccc(OP(=O)(O)O)cc1)C(=O)NC1(C(=O)N[C@@H](CC(N)=O)C(=O)NCCCC(C)C)CCCCC1`, the -TdeltaS was -7.95 kJ/mol.

Turning to `CC(=O)N[C@@H](Cc1ccc(OP(=O)(O)O)cc1)C(=O)NC1(C(=O)N[C@@H](CC(N)=O)C(=O)NCCCc2ccc(Cl)cc2)CCCCC1`, the -TdeltaS was -5.86 kJ/mol.

Regarding `CC(=O)N[C@@H](Cc1ccc(OP(=O)(O)O)cc1)C(=O)NC1(C(=O)N[C@@H](CC(N)=O)C(=O)NCCCc2ccc(C)cc2)CCCCC1`, the -TdeltaS was -7.11 kJ/mol.

On to `COc1ccc(CCCNC(=O)[C@H](CC(N)=O)NC(=O)C2(NC(=O)[C@H](Cc3ccc(OP(=O)(O)O)cc3)NC(C)=O)CCCCC2)cc1`, for which the -TdeltaS is -5.86 kJ/mol.

As for `CC(=O)N[C@@H](Cc1ccc(OP(=O)(O)O)cc1)C(=O)NC1(C(=O)N[C@@H](CC(N)=O)C(=O)NCCc2cn(C)c3ccccc23)CCCCC1`, the -TdeltaS is -8.37 kJ/mol.

A further assay has the same target. Description: Binding affinity to Grb2-SH2 domain (53 to 163 residues) (unknown origin) expressed in Escherichia coli assessed as change in enthalpy by ITC analysis. An outline of the steps:
as §1
On to `CC(=O)N[C@@H](Cc1ccc(OP(=O)(O)O)cc1)C(=O)NC1(C(=O)N[C@@H](CC(N)=O)C(=O)NCCCc2ccccc2)CCCCC1`, for which the deltaH is -36.8 kJ/mol.

Regarding `CC(=O)N[C@@H](Cc1ccc(OP(=O)(O)O)cc1)C(=O)NC1(C(=O)N[C@@H](CC(N)=O)C(=O)NCCCCC(C)C)CCCCC1`, the deltaH was -32.6 kJ/mol.

On to `CC(=O)N[C@@H](Cc1ccc(OP(=O)(O)O)cc1)C(=O)NC1(C(=O)N[C@@H](CC(N)=O)C(N)=O)CCCCC1` (Ac-[pY]-[Ac6c]-Asn-NH2), for which the deltaH is -35.6 kJ/mol.

In the case of `CC(=O)N[C@@H](Cc1ccc(OP(=O)(O)O)cc1)C(=O)NC1(C(=O)N[C@@H](CC(N)=O)C(=O)NCCCc2cccc3ccccc23)CCCCC1`, the deltaH was -40.2 kJ/mol.

For `CC(=O)N[C@@H](Cc1ccc(OP(=O)(O)O)cc1)C(=O)NC1(C(=O)N[C@@H](CC(N)=O)C(=O)NCCCC(C)C)CCCCC1`, the deltaH was -33.1 kJ/mol.

Regarding `CC(=O)N[C@@H](Cc1ccc(OP(=O)(O)O)cc1)C(=O)NC1(C(=O)N[C@@H](CC(N)=O)C(=O)NCCCc2ccc(Cl)cc2)CCCCC1`, the deltaH is -38.1 kJ/mol.

In the case of `CC(=O)N[C@@H](Cc1ccc(OP(=O)(O)O)cc1)C(=O)NC1(C(=O)N[C@@H](CC(N)=O)C(=O)NCCCc2ccc(C)cc2)CCCCC1`, the deltaH is -36 kJ/mol.

As to `COc1ccc(CCCNC(=O)[C@H](CC(N)=O)NC(=O)C2(NC(=O)[C@H](Cc3ccc(OP(=O)(O)O)cc3)NC(C)=O)CCCCC2)cc1`, the deltaH was -38.1 kJ/mol.

In the case of `CC(=O)N[C@@H](Cc1ccc(OP(=O)(O)O)cc1)C(=O)NC1(C(=O)N[C@@H](CC(N)=O)C(=O)NCCc2cn(C)c3ccccc23)CCCCC1`, the deltaH is -33.9 kJ/mol.

Another assay shares this target. Kind of assay: Binding affinity to Grb2-SH2 domain (53 to 163 residues) (unknown origin) expressed in Escherichia coli assessed as association constant by ITC analysis. In outline: as §1
Take `CC(=O)N[C@@H](Cc1ccc(OP(=O)(O)O)cc1)C(=O)NC1(C(=O)N[C@@H](CC(N)=O)C(=O)NCCCc2ccccc2)CCCCC1`: the Ka is 2.6 10^7/M.

As to `CC(=O)N[C@@H](Cc1ccc(OP(=O)(O)O)cc1)C(=O)NC1(C(=O)N[C@@H](CC(N)=O)C(=O)NCCCCC(C)C)CCCCC1`, the Ka is 1.7 10^7/M.

Regarding `CC(=O)N[C@@H](Cc1ccc(OP(=O)(O)O)cc1)C(=O)NC1(C(=O)N[C@@H](CC(N)=O)C(N)=O)CCCCC1` (Ac-[pY]-[Ac6c]-Asn-NH2), the Ka is 0.7 10^7/M.

In the case of `CC(=O)N[C@@H](Cc1ccc(OP(=O)(O)O)cc1)C(=O)NC1(C(=O)N[C@@H](CC(N)=O)C(=O)NCCCc2cccc3ccccc23)CCCCC1`, the Ka was 6 10^7/M.

In the case of `CC(=O)N[C@@H](Cc1ccc(OP(=O)(O)O)cc1)C(=O)NC1(C(=O)N[C@@H](CC(N)=O)C(=O)NCCCC(C)C)CCCCC1`, the Ka was 1.6 10^7/M.

Turning to `CC(=O)N[C@@H](Cc1ccc(OP(=O)(O)O)cc1)C(=O)NC1(C(=O)N[C@@H](CC(N)=O)C(=O)NCCCc2ccc(Cl)cc2)CCCCC1`, the Ka is 4.7 10^7/M.

For `CC(=O)N[C@@H](Cc1ccc(OP(=O)(O)O)cc1)C(=O)NC1(C(=O)N[C@@H](CC(N)=O)C(=O)NCCCc2ccc(C)cc2)CCCCC1`, the Ka is 4 10^7/M.

`COc1ccc(CCCNC(=O)[C@H](CC(N)=O)NC(=O)C2(NC(=O)[C@H](Cc3ccc(OP(=O)(O)O)cc3)NC(C)=O)CCCCC2)cc1`: the Ka is 5 10^7/M.

`CC(=O)N[C@@H](Cc1ccc(OP(=O)(O)O)cc1)C(=O)NC1(C(=O)N[C@@H](CC(N)=O)C(=O)NCCc2cn(C)c3ccccc23)CCCCC1`: the Ka is 2.4 10^7/M.
